Reference: ChEMBL document CHEMBL1128333, “Derivatives of cis-2-amino-8-hydroxy-1-methyltetralin: mixed 5-HT1A-receptor agonists and dopamine D2-receptor antagonists” (J Med Chem, 1995)

Experiments:
[1] = species on record: Rattus norvegicus; assay: DA (dopamine) content of rat striatum reflecting DA metabolism and turnover; type: functional
Summary of the method: (§1)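 Male Sprague–Dawley rats (260–310 g) received compound sc in 0.9% NaCl; saline controls. Rats were decapitated 35–45 min post-injection, and hippocampus and striatum were dissected and frozen. Tissue was homogenized in 0.1 M perchloric acid with α-methyl-5-hydroxytryptophan as internal standard, centrifuged and filtered, then analysed by HPLC-EC at 0.85 V (mobile phase pH 2.69, 35 °C). Values are percent of control, mean ± SEM.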

[2] = system: Rattus norvegicus; assay: Forepaw treading (FPT) behavior was studied in rats after subcutaneous administration of 32 uM/Kg of compound; 0/5; type: functional
[3] = species on record: Rattus norvegicus; assay: DOPAC (3,4-dihydroxyphenylacetic acid) content of rat striatum reflecting DA metabolism and turnover; type: functional; parameters: concentration or dose not given beside the values; summary of the method: as §1
[4] = species on record: Rattus norvegicus; assay: Ratio of serotonin turnover (5HIAA to 5-HT) in rat brain hippocampus compared to control; type: functional; summary of the method: as §1
[5] = species on record: Rattus norvegicus; assay: Ratio of turnover (DOPAC to DA) in rat brain striatum compared to control.; type: functional; summary of the method: as §1
[6] = species on record: Rattus norvegicus; assay: 5-HIAA (5-Hydroxyindoleacetic acid) content of rat hippocampus reflecting 5-HT metabolism and turnover; type: functional; parameters: concentration or dose not given beside the values; summary of the method: as §1
[7] = biological target: T1, 5-hydroxytryptamine receptor 1A (Rattus norvegicus, UniProt P19327); assay: Binding affinity for 5-hydroxytryptamine 1A receptor in rat brain tissue using [3H]8-OH-DPAT as radioligand; type: tissue-based
T1 sequence (P19327 whole entry): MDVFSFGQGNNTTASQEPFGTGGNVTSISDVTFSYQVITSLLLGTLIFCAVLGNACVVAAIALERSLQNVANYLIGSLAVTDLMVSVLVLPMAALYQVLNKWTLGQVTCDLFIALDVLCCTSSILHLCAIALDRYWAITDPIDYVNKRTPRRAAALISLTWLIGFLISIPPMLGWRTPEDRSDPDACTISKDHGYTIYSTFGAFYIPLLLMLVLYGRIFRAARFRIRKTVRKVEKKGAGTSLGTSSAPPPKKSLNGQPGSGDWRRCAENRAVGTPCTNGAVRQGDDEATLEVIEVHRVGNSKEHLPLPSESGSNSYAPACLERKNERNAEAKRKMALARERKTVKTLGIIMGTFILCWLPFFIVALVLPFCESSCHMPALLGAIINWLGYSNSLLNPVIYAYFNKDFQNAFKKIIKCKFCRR
Summary of the method: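 Membranes from male Sprague–Dawley rat cortex plus hippocampus, homogenized in 50 mM Tris-HCl with 4.0 mM CaCl2 and 5.7 mM ascorbic acid, pH 7.5, and preincubated 10 min at 37 °C with 10 μM pargyline. Assay used 5 mg/mL tissue and 2 nM [3H]-8-OH-DPAT, 10 min at 37 °C. Nonspecific binding was defined with 10 μM 5-HT. Bound ligand was separated on GF/B filters and counted; data were fitted by nonlinear regression.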

[8] = species on record: Rattus norvegicus; assay: HVA (Homovanillic acid)content of rat striatum reflecting DA metabolism and turnover; type: functional; parameters: concentration or dose not given beside the values
[9] = species on record: Rattus norvegicus; assay: 5-HT content of rat hippocampus reflecting 5-HT metabolism and turnover; type: functional; parameters: concentration or dose not given beside the values; summary of the method: as §1
[10] = biological target: D(2) dopamine receptor (Homo sapiens, UniProt P14416); assay: In vitro binding affinity towards human Dopamine receptor D2A was determined in mouse fibroblast LtK cells using [3H]raclopride; type: cell-based
Summary of the method: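 Membranes from Ltk− mouse fibroblasts stably expressing human D2A receptors, at 80–100 pM receptor. Buffer was 50 mM Tris-HCl, 120 mM NaCl, 5 mM KCl, 1.5 mM CaCl2, 4 mM MgCl2, 1 mM EDTA, pH 7.4. Incubation with [3H]raclopride was 60 min at 22 °C, in duplicate, with 1 μM (+)-butaclamol for nonspecific binding. Bound ligand was separated on GF/B filters; data were fitted by nonlinear regression.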

[11] = system: Rattus norvegicus; assay: Cage leaving response was studied in rats after subcutaneous administration of 32 uM/Kg of compound; 1/5; type: functional
[12] = system: Rattus norvegicus; assay: Change in body temperature in rats after subcutaneous administration; type: functional
Summary of the method: (§2)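 Rectal temperature was taken with an electrical thermometer, probe inserted 3.5 cm, before and 30 min after sc injection in 0.9% NaCl. Values are the change from the preinjection reading, analysed by Tukey HSD versus saline-treated rats. Male Sprague–Dawley rats, 260–310 g.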

[13] = system: Rattus norvegicus; assay: Flat body posture behavior was studied in rats after subcutaneous administration of 32 uM/Kg of compound; 3/5; type: functional
Summary of the method: (§3)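 Test compounds were given at 32 μmol/kg and the reference 5-HT1A agonist at 1 μmol/kg. Flat body posture, forepaw treading and hind limb abduction were each scored as absent or present. Values are animals showing the behavior out of animals tested, analysed by Fisher's exact test. Male Sprague–Dawley rats, 260–310 g.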

[14] = system: Rattus norvegicus; assay: Cage leaving response was studied in rats after subcutaneous administration of 1 uM/Kg of compound; 0/7; type: functional
[15] = system: Rattus norvegicus; assay: Flat body posture behavior was studied in rats after subcutaneous administration of 1 uM/Kg of compound; 7/7; type: functional; summary of the method: as §3
[16] = system: Rattus norvegicus; assay: Forepaw treading (FPT) behavior was studied in rats after subcutaneous administration of 1 uM/Kg of compound; 7/7; type: functional; summary of the method: as §3
[17] = system: Rattus norvegicus; assay: Change in body temperature was studied in rats upon subcutaneous administration of 1 uM/Kg of compound; type: functional; summary of the method: as §2
[18] = system: Rattus norvegicus; assay: Flat body posture behavior was studied in rats after subcutaneous administration of 32 uM/Kg of compound; 0/5; type: functional
[19] = system: Rattus norvegicus; assay: Cage leaving response was studied in rats after subcutaneous administration of 32 uM/Kg of compound; 2/5; type: functional
[20] = system: Rattus norvegicus; assay: Forepaw treading (FPT) behavior was studied in rats after subcutaneous administration of 32 uM/Kg of compound; 0/4; type: functional; summary of the method: as §3
[21] = system: Rattus norvegicus; assay: Cage leaving response was studied in rats after subcutaneous administration of 32 uM/Kg of compound; 1/4; type: functional
[22] = system: Rattus norvegicus; assay: Flat body posture behavior was studied in rats after subcutaneous administration of 32 uM/Kg of compound; 0/4; type: functional; summary of the method: as §3
[23] = system: Rattus norvegicus; assay: Flat body posture behavior was studied in rats after subcutaneous administration of 32 uM/Kg of compound; 4/4; type: functional; summary of the method: as §3
[24] = system: Rattus norvegicus; assay: Cage leaving response was studied in rats after subcutaneous administration of 32 uM/Kg of compound; 0/4; type: functional
[25] = system: Rattus norvegicus; assay: Forepaw treading (FPT) behavior was studied in rats after subcutaneous administration of 32 uM/Kg of compound; 4/4; type: functional; summary of the method: as §3

D(2) dopamine receptor, sequence (P14416 whole entry): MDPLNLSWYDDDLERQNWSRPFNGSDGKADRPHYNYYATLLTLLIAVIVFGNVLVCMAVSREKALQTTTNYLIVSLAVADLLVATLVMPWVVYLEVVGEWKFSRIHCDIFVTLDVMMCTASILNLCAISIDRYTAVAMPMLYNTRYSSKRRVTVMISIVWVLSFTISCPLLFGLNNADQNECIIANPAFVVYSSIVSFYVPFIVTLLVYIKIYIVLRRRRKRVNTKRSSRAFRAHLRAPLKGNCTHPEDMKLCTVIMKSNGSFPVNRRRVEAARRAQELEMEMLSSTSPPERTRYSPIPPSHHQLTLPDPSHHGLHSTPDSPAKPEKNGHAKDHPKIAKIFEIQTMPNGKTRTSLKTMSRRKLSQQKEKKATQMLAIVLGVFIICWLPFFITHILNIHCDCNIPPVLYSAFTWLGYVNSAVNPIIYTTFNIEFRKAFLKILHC

Structure (SMILES)	Control [1] [%]	FPT [2]	Control [3] [%]	Ratio [4]	Ratio [5]	Control [6] [%]	Ki [7] [nM]	Control [8] [%]	Control [9] [%]	Ki [10] [nM]	Change of body temperature [12] [°C]	FBP [23]	Cage leaving [24]	FPT [25]	other results
CCCN(CCC)[C@@H]1CCc2ccccc2[C@@H]1C	95	0	152	98	164	92	49	168	94	87	-0.7				Cage leaving [11]: 1; FBP [13]: 3
CCCN(CCC)[C@@H]1CCc2cccc(O)c2C1	108		109			80		105	130						Cage leaving [14]: 0; FBP [15]: 7; FPT [16]: 7; Change of body temperature [17]: -2.6 °C
CCCN(CCC)[C@H]1CCc2cccc(C(=O)OC)c2[C@H]1C	96	0	97	131	103	112	417	104	86		-0.1				FBP [18]: 0; Cage leaving [19]: 2
CCCN(CCC)[C@H]1CCc2cccc(OC)c2[C@H]1C	118		80	96	69	79	285	53	81	1050	-1.2				FPT [20]: 0; Cage leaving [21]: 1; FBP [22]: 0
CCCN(CCC)[C@@H]1CCc2cccc(O)c2[C@@H]1C	83		225	72	275	88		196	121	30	-0.2	4	0	4	
CCCN(CCC)[C@@H]1CCc2cccc(OC)c2[C@@H]1C	89		134	70	151	76	6	121	108	33.9	-2.5	4	0	4	
